Variants at the floor of the assay were thinned out.
B1: tRNA (parent)
chain: GUUCCGUUGGCGUAAUGGUAACGCGUCUCCCUCCUAAGGAGAAGACUGCGGGUUCGAGUCCCGUACGGAACG

Variants of: B1
Experiment: yeast fitness relative to wild type (ratio to wild type); higher = fitter; tRNA-Arg(CCU), competitive growth, 37 C, YPD
In short: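 Changes in genotype frequencies gave Darwinian fitness relative to wild type. Frequencies were read by 100-nucleotide paired-end sequencing of gene amplicons before and after pooled Saccharomyces cerevisiae strains, carrying tRNA-Arg(CCU) gene variants at the native locus, were competed in YPD at 37°C for 24 hours in six replicates. A genotype was kept only with ≥ 100 starting reads, and estimates < 0.5 were set to 0.5.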

Variant	yeast fitness
A14C U35C A69U	≤ 0.5
A14G C31U U35C A40G A65U	≤ 0.5
A14G A21C C30G C55G	0.533
A14G A21C G63C	0.546
A14G A65U	0.737
A14G A65C	0.903
A14C A69C	0.654
A14G C30U G39A C60G	≤ 0.5
A14C C34U A36G G39C	0.535
A14C A36G A43U G68A	0.522
A14C U47C	0.79
A14C U26A C29U C49U C62G G68C	0.519
A14C U19C C33G	0.641
A14C C30A C31G U64A	0.584
A14C C24G G41A G44A U53A C66U	≤ 0.5
A14G C31G A37G	≤ 0.5
A14G A45G C61A	≤ 0.5
A14C G17A	0.679
A14C C27U C34G G51A G67U	≤ 0.5
A14G	0.796
A14G A15U G39U C61U	≤ 0.5

Variant	yeast fitness
A14C A45U A69U	0.619
A14C G39A	0.754
A14C U19G U59C A69G	≤ 0.5
A14G A43G G52C U53C G63C	≤ 0.5
A14G C24U A65U	0.54
A14C C49A G58U	≤ 0.5
A14C C22U U32A C34U C66U	0.576
A14C A21G U53A	≤ 0.5
A14G A43G	0.932
A14C C55G G68C	≤ 0.5
A14G A43C A45G	0.585
A14G A42U G44C U54A	≤ 0.5
A14G C24A	0.666
A14G C34G A43C G58U A65U	≤ 0.5
A14G C29G C31U A70C	0.51
A14G C29G C31U A70G	≤ 0.5
A14C C34A C61U U64A A69G	≤ 0.5
A14G A43G C60U C62U A70C	≤ 0.5
A14C G18A A20U	≤ 0.5
A14G C29U G52C	≤ 0.5
A14C C22U C34A	≤ 0.5

Variant	yeast fitness
A14G C24G C66U	≤ 0.5
A14C A57C C62U	≤ 0.5
A14C C24G C31A C33G G44C	0.584
A14C G23A A45U C61U	0.782
A14C G39C C60U	≤ 0.5
A14C C34A A37G A70U	≤ 0.5
A14C A37C G51A U59A	0.56
A14C G51C	0.53
A14G C34U C49A C60U	0.512
A14G C33U G63A	0.614
A14C C49G A70U	≤ 0.5
A14C C22G G67A	≤ 0.5
A14G C46U	0.886
A14C G68C	0.687
A14G C31U G68A	0.568
A14G A21G	0.989
A14G A21C	0.866
A14G C29U G39A C49U G56C	≤ 0.5
A14C U16A G41C	≤ 0.5
A14C C22A C46A	0.605
A14C C22G G25A C31U	0.528

Variant	yeast fitness
A14G A45U C61U	0.665
A14C C22U A70G	≤ 0.5
A14C A21U C46A A69C	0.59
A14G A42G C46G	0.517
A14G C22U C34U U35A C55A	≤ 0.5
A14C U16G C29U U54C	≤ 0.5
A14G C33G A70U	0.545
A14G C27G C34G A37U U64A	0.667
A14G C22U C24U A65C	≤ 0.5
A14G A15G C33G C34U A43C C49G C61G C66U A69U	≤ 0.5
A14G C29U	0.988
A14G C31U G58C G68A	≤ 0.5
A14C U19A	0.602
A14G A42U C62U A70C	≤ 0.5
A14G C22U C34U U54C C55A	≤ 0.5
A14G A15U	0.704
A14G C22U A70C	≤ 0.5
A14G A15G A45U C66U	0.619
A14C C29U C30G C31A C34A G52C	≤ 0.5
A14C C29G G48C G67A	≤ 0.5
A14C U28A A42U U54A	≤ 0.5

— the RNAGym collection of RNA variant scans (doi:10.1126/science.aae0568)
